A selection follows.
Apaf-1 act: human Apaf-1 activation; O14727; Apaf-1 apoptosome caspase-3 activation, DEVD-Rh110 fluorescence; active compounds read low; activity change, negative = activation, % at 20 µM; 0.31% of 330,000 active; AID 489031;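 active means activity change at or below -40% at 20 µM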
Target sequence (O14727 whole entry, looked up): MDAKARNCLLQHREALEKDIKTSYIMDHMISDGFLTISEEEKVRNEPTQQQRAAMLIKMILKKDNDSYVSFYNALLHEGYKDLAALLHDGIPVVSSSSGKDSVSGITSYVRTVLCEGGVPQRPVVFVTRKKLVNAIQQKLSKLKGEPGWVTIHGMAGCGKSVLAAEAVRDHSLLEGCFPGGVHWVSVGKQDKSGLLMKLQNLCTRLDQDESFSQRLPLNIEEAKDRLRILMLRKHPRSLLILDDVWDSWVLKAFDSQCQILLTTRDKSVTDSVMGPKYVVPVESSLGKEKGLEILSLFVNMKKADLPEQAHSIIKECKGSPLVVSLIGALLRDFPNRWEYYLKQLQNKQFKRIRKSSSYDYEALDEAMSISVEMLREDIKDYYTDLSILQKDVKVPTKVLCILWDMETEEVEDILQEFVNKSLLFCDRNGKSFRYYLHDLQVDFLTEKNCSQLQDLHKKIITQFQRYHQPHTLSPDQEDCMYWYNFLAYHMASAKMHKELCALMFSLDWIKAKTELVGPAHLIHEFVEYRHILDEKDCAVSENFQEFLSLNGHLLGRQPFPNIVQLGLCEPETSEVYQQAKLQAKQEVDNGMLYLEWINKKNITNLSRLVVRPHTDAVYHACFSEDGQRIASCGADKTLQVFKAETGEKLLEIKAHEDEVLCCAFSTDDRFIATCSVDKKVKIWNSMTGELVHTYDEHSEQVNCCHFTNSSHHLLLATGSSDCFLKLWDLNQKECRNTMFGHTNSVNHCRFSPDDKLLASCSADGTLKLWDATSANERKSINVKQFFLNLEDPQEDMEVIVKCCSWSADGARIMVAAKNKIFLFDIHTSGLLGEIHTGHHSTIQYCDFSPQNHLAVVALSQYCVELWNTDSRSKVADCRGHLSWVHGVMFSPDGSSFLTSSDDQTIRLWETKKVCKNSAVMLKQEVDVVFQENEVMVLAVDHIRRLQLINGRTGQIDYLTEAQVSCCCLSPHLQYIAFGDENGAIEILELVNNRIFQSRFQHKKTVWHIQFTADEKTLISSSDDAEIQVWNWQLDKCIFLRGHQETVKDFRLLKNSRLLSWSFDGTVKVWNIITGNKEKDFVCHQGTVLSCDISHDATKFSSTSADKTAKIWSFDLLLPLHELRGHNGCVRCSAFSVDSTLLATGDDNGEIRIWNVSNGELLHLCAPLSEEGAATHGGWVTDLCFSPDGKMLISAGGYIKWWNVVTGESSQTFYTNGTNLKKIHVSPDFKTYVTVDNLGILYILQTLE
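Material: reconstituted apoptosome of Apaf-1, cytochrome c, caspase-9, procaspase-3; times: 30 min preincubation, 50 min reaction, room temperature; measured by: fluorescence, 540 nm emission, 480 nm excitation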
Rh110 interf act: Rh110 signal interference in Apaf-1 activator counter-screen | fluorescence interference (activity change), % at 20 µM, hits read low | 980 tested, under 10 active | shares compounds with Apaf-1 act | Rh110 fluorescence interference, quenched caspase reaction, Ex480/Em540;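 active means mean activity change at or below -40% when tested at 20 µM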
Apaf-1 act conf: confirmation of human Apaf-1 activators; activity change, negative = activation, % at 20 µM; shares compounds with Apaf-1 act; 5% of 980 active; reconstituted apoptosome caspase-3 activity, DEVD-Rh110 fluorescence; active compounds read low;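 active means mean activity change at or below -40%, meaning activation of 40% or more, at 20 µM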
Fluor interf act: Apaf-1 activator counter-screen fluorescence artifact | shares compounds with Apaf-1 act | fluorescence interference counterscreen, Apaf-1 activator assay | EC50, µM | 55 tested, under 10 active; call rule not given here
The depositor's hits bear a star.

Results for O=C(O)c1cc(O)c2c(c1)[C@@H]([C@H]1c3cc(C(=O)O)cc(O)c3C(=O)c3c(O[C@@H]4O[C@H](CO)[C@@H](O)[C@H](O)[C@H]4O)cccc31)c1cccc(O[C@@H]3O[C@H](CO)[C@@H](O)[C@H](O)[C@H]3O)c1C2=O ?
Apaf-1 act: 98.7

How did CS(=O)(=O)Nc1ccc(C(=O)Nc2ccc3c(c2)OCO3)cc1 do in these assays?
Apaf-1 act: -58.1*; Rh110 interf act: -4.4; Apaf-1 act conf: 0.6

What do the screens show for `O=P(CCCCCCCCCP(=O)(c1ccccc1)c1ccccc1)(c1ccccc1)c1ccccc1`?
Apaf-1 act: 52.8

Results for Cc1ccc(OCC(=O)N/N=C\c2c(C)n(C)c3ccccc23)c([N+](=O)[O-])c1 ?
Apaf-1 act: 42.0

How did O=C(Nc1ccc(-c2nc3ccc(NC(=O)c4cccs4)cc3[nH]2)cc1)c1cccs1 do in these assays?
Apaf-1 act: 68.9

How did O=C(CSc1c[nH]c2ccccc12)N1CCOCC1 do in these assays?
Apaf-1 act: -42.2*; Rh110 interf act: 19.2; Apaf-1 act conf: 14.4

Results for COCC(=O)O[C@]1(CCN(C)CCCc2nc3ccccc3[nH]2)CCc2cc(F)ccc2[C@@H]1C(C)C ?
Apaf-1 act: 54.3

What do the screens show for `Cc1cccc(NC(=S)NCc2ccc3c(c2)cc(C)n3C)c1C`?
Apaf-1 act: 65.6

What do the screens show for `COc1cccc(NC(=S)Nc2cccc3ccccc23)c1`?
Apaf-1 act: 93.8

Results for CCN(CC(=O)Nc1ccccc1OC)C(=O)c1ccccc1Sc1ccccc1C#N ?
Apaf-1 act: 58.3

Results for Cn1c(SCc2ccc(F)cc2)nnc1-c1cnccn1 ?
Apaf-1 act: -155.9*; Rh110 interf act: 4.1; Apaf-1 act conf: 9.1

How did COc1ccccc1OCCNC(=O)c1cccc(S(=O)(=O)N2CCN(Cc3ccccc3)CC2)c1 do in these assays?
Apaf-1 act: 67.2

How did Nc1ccc(N2CCCCCC2)cc1 do in these assays?
Apaf-1 act: 92.9

How did CCC(COC)Oc1cc(NCc2ccccc2)c2ncn(C(C)C)c2c1 (stereo unspecified) do in these assays?
Apaf-1 act: 97.2

How did CNC(=S)NNC(=O)c1sccc1OCc1cccc(C(F)(F)F)c1 do in these assays?
Apaf-1 act: -189.5*; Rh110 interf act: 12.0; Apaf-1 act conf: 6.9

What do the screens show for `CCOC(=O)c1[nH]c(COC(=O)c2ccccc2NC(=O)c2ccco2)c(C(=O)OCC)c1C`?
Apaf-1 act: -382.6*; Rh110 interf act: 8.5; Apaf-1 act conf: 11.0

What do the screens show for `CCCCc1ccc(NC(=O)c2ccc(NS(C)(=O)=O)cc2)cc1`?
Apaf-1 act: -102.4*; Rh110 interf act: 3.5; Apaf-1 act conf: 12.8

What do the screens show for `C[C@]12C=CC(=O)C=C1CC[C@@H]1C2=CC[C@]2(C)[C@@H](C(=O)CN3CCN(c4cc(N5CCCC5)nc(N5CCCC5)n4)CC3)CC[C@@H]12`?
Apaf-1 act: 86.7

How did COC(=O)c1ccc(-c2ncc(-c3cccc4ccccc34)o2)cc1 do in these assays?
Apaf-1 act: 41.8

What do the screens show for `CSc1ccccc1NC(=O)CN(C)C(=O)c1ccc2c(c1)OCCO2`?
Apaf-1 act: -74.5*; Rh110 interf act: 7.3; Apaf-1 act conf: 5.3

Results for COc1ccccc1C(CNC(=O)c1cccc(S(=O)(=O)Nc2ccc(C)cc2)c1)N(C)C (stereo unspecified) ?
Apaf-1 act: 46.1

How did CNC[C@@H]1Oc2ccc(NS(=O)(=O)c3ccc(Cl)cc3)cc2C(=O)N([C@H](C)CO)C[C@@H]1C do in these assays?
Apaf-1 act: 45.1

What do the screens show for `CC1=C(C#N)C(=O)N(C2CCS(=O)(=O)C2)C(=O)/C1=C\c1ccco1` (stereo unspecified)?
Apaf-1 act: 54.2

How did Nc1ccc(C(=O)O)cc1 do in these assays?
Apaf-1 act: -5.1

What do the screens show for `Cc1cc2nn(-c3ccc(Cl)cc3)nc2cc1N`?
Apaf-1 act: 49.5

Results for Cc1ccccc1NC1=C/C(=N\S(=O)(=O)c2cccs2)c2ccccc2C1=O ?
Apaf-1 act: 97.0

What do the screens show for `CCCCC[n+]1ccn(C2=C([O-])c3ccccc3C(=O)/C2=N\S(=O)(=O)c2ccccc2)c1`?
Apaf-1 act: 52.9
